Measurements as given in ChEMBL document CHEMBL1142088, “Cumulative effects of several nonenzymatic mechanisms on the resistance of Pseudomonas aeruginosa to aminoglycosides” (2007).
≈ marks a conversion by molar mass, not a printed value.

Key:
Assay type in all cases: functional
[1] = tested on: Pseudomonas aeruginosa; assay: Antibacterial activity against Pseudomonas aeruginosa FE60 containing inactivated mexXY gene by microdilution method
[2] = tested on: Pseudomonas aeruginosa; assay: Antibacterial activity against Pseudomonas aeruginosa KJ7106 with inactivated PA5471 gene by microdilution method
[3] = tested on: Pseudomonas aeruginosa; assay: Antibacterial activity against Pseudomonas aeruginosa FE53G with inactivated mexZ and nuoG genes by microdilution method
[4] = tested on: Pseudomonas aeruginosa; assay: Antibacterial activity against Pseudomonas aeruginosa FE63 containing inactivated rplY and PA5471 genes by microdilution method
[5] = tested on: Pseudomonas aeruginosa; assay: Antibacterial activity against Pseudomonas aeruginosa FE57G with inactivated rplY and nuoG genes by microdilution method
[6] = tested on: Pseudomonas aeruginosa; assay: Antibacterial activity against Pseudomonas aeruginosa FE57GUZ with inactivated rplY, nuoG, galU and mexZ genes […]
[7] = tested on: Pseudomonas aeruginosa; assay: Antibacterial activity against Pseudomonas aeruginosa FE10U with inactivated nuoG and galU genes by microdilution method
[8] = tested on: Pseudomonas aeruginosa; assay: Antibacterial activity against Pseudomonas aeruginosa FE57GZ with inactivated rplY, nuoG and mexZ genes […]
[9] = tested on: Pseudomonas aeruginosa; assay: Antibacterial activity against Pseudomonas aeruginosa FE53U with inactivated mexZ and galU genes by microdilution method
[10] = tested on: Pseudomonas aeruginosa; assay: Antibacterial activity against Pseudomonas aeruginosa FE57GU with inactivated rplY, nuoG and galU genes by […]
[11] = tested on: Pseudomonas aeruginosa; assay: Antibacterial activity against Pseudomonas aeruginosa FE53GU with inactivated mexZ, nuoG and galU genes by […]
[12] = tested on: Pseudomonas aeruginosa; assay: Antibacterial activity against Pseudomonas aeruginosa FE57 with inactivated rplY gene by microdilution method
[13] = tested on: Pseudomonas aeruginosa; assay: Antibacterial activity against Pseudomonas aeruginosa FE10 with inactivated nuoG gene by microdilution method
[14] = tested on: Pseudomonas aeruginosa; assay: Antibacterial activity against Pseudomonas aeruginosa FE57Z with inactivated rplY and mexZ genes by microdilution method
[15] = tested on: Pseudomonas aeruginosa; assay: Antibacterial activity against Pseudomonas aeruginosa FE57 containing inactivated rplY gene with pARAL25 by microdilution method
How it was run: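 MIC for the rplY mutant carrying plasmid-borne rplY under the arabinose-inducible pBAD promoter. Cells grown with 150 μg/ml ticarcillin to keep the plasmid and 0.2% arabinose. Serial twofold dilution with about 10^4 bacteria per spot at 37°C.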

[16] = tested on: Pseudomonas aeruginosa; assay: Antibacterial activity against Pseudomonas aeruginosa PAO1 by microdilution method
[17] = tested on: Pseudomonas aeruginosa; assay: Antibacterial activity against Pseudomonas aeruginosa FE57U with inactivated rplY and galU genes by microdilution method
[18] = tested on: Pseudomonas aeruginosa; assay: Antibacterial activity against Pseudomonas aeruginosa FE53 with inactivated mexZ gene by microdilution method
[19] = tested on: Pseudomonas aeruginosa; assay: Antibacterial activity against Pseudomonas aeruginosa FE64 containing inactivated rplY and mexXY genes by microdilution method
[20] = tested on: Pseudomonas aeruginosa; assay: Antibacterial activity against Pseudomonas aeruginosa FE57UZ with inactivated rplY, galU and mexZ genes […]
[21] = tested on: Pseudomonas aeruginosa; assay: Antibacterial activity against Pseudomonas aeruginosa FE49 with inactivated galU gene by microdilution method

With `NCC[C@H](O)C(=O)N[C@@H]1C[C@H](N)[C@@H](O[C@H]2O[C@H](CN)[C@@H](O)[C@H](O)[C@H]2O)[C@H](O)[C@H]1O[C@H]1O[C@H](CO)[C@@H](O)[C@H](N)[C@H]1O` [AMIKACIN] as the molecule, how does the MIC [1] read?
The MIC was 1 µg/mL (≈ 1.71 µM).

What about the MIC [2] of the same molecule?
The MIC was 1 µg/mL (≈ 1.71 µM).

And the MIC [3]?
The MIC was 16 µg/mL (≈ 27.3 µM).

And the MIC [4]?
Its MIC is 2 µg/mL (≈ 3.42 µM).

And the MIC [5]?
Its MIC is 32 µg/mL (≈ 54.6 µM).

What about the MIC [6] of the same molecule?
Its MIC is 64 µg/mL (≈ 109 µM).

And the MIC [7]?
Its MIC is 8 µg/mL (≈ 13.7 µM).

What about the MIC [8] of the same molecule?
Its MIC is 32 µg/mL (≈ 54.6 µM).

And the MIC [9]?
The MIC was 16 µg/mL (≈ 27.3 µM).

And the MIC [10]?
Its MIC is 32 µg/mL (≈ 54.6 µM).

What about the MIC [11] of the same molecule?
Its MIC is 32 µg/mL (≈ 54.6 µM).

What about the MIC [12] of the same molecule?
Its MIC is 8 µg/mL (≈ 13.7 µM).

What about the MIC [13] of the same molecule?
Its MIC is 8 µg/mL (≈ 13.7 µM).

What about the MIC [14] of the same molecule?
Its MIC is 16 µg/mL (≈ 27.3 µM).

What about the MIC [15] of the same molecule?
The MIC was 4 µg/mL (≈ 6.83 µM).

And the MIC [16]?
The MIC was 4 µg/mL (≈ 6.83 µM).

And the MIC [17]?
The MIC was 16 µg/mL (≈ 27.3 µM).

And the MIC [18]?
Its MIC is 8 µg/mL (≈ 13.7 µM).

And the MIC [19]?
Its MIC is 2 µg/mL (≈ 3.42 µM).

And the MIC [20]?
Its MIC is 32 µg/mL (≈ 54.6 µM).

And the MIC [21]?
Its MIC is 8 µg/mL (≈ 13.7 µM).

For `CCN[C@@H]1C[C@H](N)[C@@H](O[C@H]2OC(CN)=CC[C@H]2N)[C@H](O)[C@H]1O[C@H]1OC[C@](C)(O)[C@H](NC)[C@H]1O` [NETILMICIN], which MIC [3] is on record?
The MIC was 16 µg/mL (≈ 33.6 µM).

What about the MIC [5] of the same molecule?
The MIC was 16 µg/mL (≈ 33.6 µM).

What about the MIC [6] of the same molecule?
The MIC was 256 µg/mL (≈ 538 µM).

And the MIC [7]?
Its MIC is 8 µg/mL (≈ 16.8 µM).

What about the MIC [8] of the same molecule?
Its MIC is 128 µg/mL (≈ 269 µM).

And the MIC [9]?
The MIC was 16 µg/mL (≈ 33.6 µM).

What about the MIC [10] of the same molecule?
Its MIC is 64 µg/mL (≈ 135 µM).

What about the MIC [11] of the same molecule?
The MIC was 64 µg/mL (≈ 135 µM).

And the MIC [12]?
Its MIC is 8 µg/mL (≈ 16.8 µM).

What about the MIC [13] of the same molecule?
Its MIC is 8 µg/mL (≈ 16.8 µM).

And the MIC [14]?
The MIC was 16 µg/mL (≈ 33.6 µM).

What about the MIC [16] of the same molecule?
Its MIC is 4 µg/mL (≈ 8.41 µM).

What about the MIC [17] of the same molecule?
The MIC was 16 µg/mL (≈ 33.6 µM).

And the MIC [18]?
Its MIC is 8 µg/mL (≈ 16.8 µM).

What about the MIC [20] of the same molecule?
Its MIC is 64 µg/mL (≈ 135 µM).

And the MIC [21]?
Its MIC is 8 µg/mL (≈ 16.8 µM).

For `NC[C@H]1O[C@H](O[C@H]2[C@H](O)[C@@H](O[C@H]3O[C@H](CO)[C@@H](O)[C@H](N)[C@H]3O)[C@H](N)C[C@@H]2N)[C@H](N)C[C@@H]1O` [TOBRAMYCIN], which MIC [1] is on record?
The MIC was 0.25 µg/mL (≈ 0.535 µM).

What about the MIC [2] of the same molecule?
Its MIC is 0.25 µg/mL (≈ 0.535 µM).

And the MIC [3]?
The MIC was 2 µg/mL (≈ 4.28 µM).

And the MIC [4]?
Its MIC is 0.5 µg/mL (≈ 1.07 µM).

And the MIC [5]?
Its MIC is 2 µg/mL (≈ 4.28 µM).

What about the MIC [6] of the same molecule?
The MIC was 8 µg/mL (≈ 17.1 µM).

And the MIC [7]?
Its MIC is 2 µg/mL (≈ 4.28 µM).

And the MIC [8]?
Its MIC is 4 µg/mL (≈ 8.56 µM).

What about the MIC [9] of the same molecule?
The MIC was 2 µg/mL (≈ 4.28 µM).

And the MIC [10]?
Its MIC is 4 µg/mL (≈ 8.56 µM).

What about the MIC [11] of the same molecule?
Its MIC is 4 µg/mL (≈ 8.56 µM).

And the MIC [12]?
Its MIC is 1 µg/mL (≈ 2.14 µM).

What about the MIC [13] of the same molecule?
Its MIC is 1 µg/mL (≈ 2.14 µM).

And the MIC [14]?
Its MIC is 2 µg/mL (≈ 4.28 µM).

And the MIC [15]?
The MIC was 0.25 µg/mL (≈ 0.535 µM).

What about the MIC [16] of the same molecule?
The MIC was 0.5 µg/mL (≈ 1.07 µM).

And the MIC [17]?
Its MIC is 2 µg/mL (≈ 4.28 µM).

What about the MIC [18] of the same molecule?
Its MIC is 1 µg/mL (≈ 2.14 µM).

What about the MIC [19] of the same molecule?
The MIC was 0.5 µg/mL (≈ 1.07 µM).

And the MIC [20]?
The MIC was 4 µg/mL (≈ 8.56 µM).

And the MIC [21]?
Its MIC is 1 µg/mL (≈ 2.14 µM).

What does the source list for `CO/N=C(\C(=O)N[C@@H]1C(=O)N2C(C(=O)[O-])=C(C[N+]3(C)CCCC3)CS[C@H]12)c1csc(N)n1` [CEFEPIME]?
MIC [1]: 4 µg/mL (≈ 8.32 µM); MIC [2]: 4 µg/mL (≈ 8.32 µM); MIC [3]: 16 µg/mL (≈ 33.3 µM); MIC [4]: 2 µg/mL (≈ 4.16 µM); MIC [5]: 4 µg/mL (≈ 8.32 µM); MIC [6]: 16 µg/mL (≈ 33.3 µM); MIC [7]: 4 µg/mL (≈ 8.32 µM); MIC [8]: 16 µg/mL (≈ 33.3 µM); MIC [9]: 16 µg/mL (≈ 33.3 µM); MIC [10]: 8 µg/mL (≈ 16.6 µM); MIC [11]: 16 µg/mL (≈ 33.3 µM); MIC [12]: 4 µg/mL (≈ 8.32 µM); MIC [13]: 4 µg/mL (≈ 8.32 µM); MIC [14]: 16 µg/mL (≈ 33.3 µM); MIC [16]: 4 µg/mL (≈ 8.32 µM); MIC [17]: 4 µg/mL (≈ 8.32 µM); MIC [18]: 16 µg/mL (≈ 33.3 µM); MIC [19]: 2 µg/mL (≈ 4.16 µM); MIC [20]: 16 µg/mL (≈ 33.3 µM); MIC [21]: 4 µg/mL (≈ 8.32 µM)

Which results are given for `NC[C@H]1O[C@H](O[C@H]2[C@H](O)[C@@H](O[C@H]3O[C@H](CO)[C@@H](O)[C@H](N)[C@H]3O)[C@H](N)C[C@@H]2N)[C@H](O)[C@@H](O)[C@@H]1O` [KANAMYCIN]?
MIC [3]: 256 µg/mL (≈ 528 µM); MIC [5]: 512 µg/mL (≈ 1060 µM); MIC [6]: 1020 µg/mL (≈ 2110 µM); MIC [7]: 256 µg/mL (≈ 528 µM); MIC [8]: 1020 µg/mL (≈ 2110 µM); MIC [9]: 256 µg/mL (≈ 528 µM); MIC [10]: 512 µg/mL (≈ 1060 µM); MIC [11]: 512 µg/mL (≈ 1060 µM); MIC [12]: 256 µg/mL (≈ 528 µM); MIC [13]: 256 µg/mL (≈ 528 µM); MIC [14]: 256 µg/mL (≈ 528 µM); MIC [16]: 64 µg/mL (≈ 132 µM); MIC [17]: 256 µg/mL (≈ 528 µM); MIC [18]: 128 µg/mL (≈ 264 µM); MIC [20]: 512 µg/mL (≈ 1060 µM); MIC [21]: 128 µg/mL (≈ 264 µM)

Which MIC [1] does the source give for GENTAMICIN here?
The MIC was 0.125 µg/mL.

What about the MIC [2] of the same molecule?
The MIC was 0.125 µg/mL.

What about the MIC [3] of the same molecule?
Its MIC is 8 µg/mL.

What about the MIC [4] of the same molecule?
Its MIC is 0.25 µg/mL.

And the MIC [5]?
Its MIC is 8 µg/mL.

And the MIC [7]?
The MIC was 4 µg/mL.

And the MIC [9]?
Its MIC is 8 µg/mL.

And the MIC [12]?
Its MIC is 2 µg/mL.

And the MIC [13]?
The MIC was 2 µg/mL.

What about the MIC [14] of the same molecule?
The MIC was 8 µg/mL.

And the MIC [15]?
Its MIC is 1 µg/mL.

What about the MIC [16] of the same molecule?
The MIC was 1 µg/mL.

What about the MIC [17] of the same molecule?
Its MIC is 8 µg/mL.

What about the MIC [18] of the same molecule?
The MIC was 4 µg/mL.

And the MIC [19]?
Its MIC is 0.25 µg/mL.

And the MIC [21]?
Its MIC is 2 µg/mL.

What does the source list for `O=C(O)c1cn(C2CC2)c2cc(N3CCNCC3)c(F)cc2c1=O` [CIPROFLOXACIN]?
MIC [3]: 1 µg/mL (≈ 3.02 µM); MIC [6]: 1 µg/mL (≈ 3.02 µM); MIC [8]: 1 µg/mL (≈ 3.02 µM); MIC [11]: 1 µg/mL (≈ 3.02 µM); MIC [14]: 1 µg/mL (≈ 3.02 µM); MIC [18]: 1 µg/mL (≈ 3.02 µM); MIC [20]: 1 µg/mL (≈ 3.02 µM)
